High-throughput results from PubChem BioAssay.
FGF22 binding: shifts melting point of recombinant human FGF22 | 340,000 tested, 1.5% active | AID 651658 | Q9HCT0 | recombinant FGF22 thermal shift, SYPRO orange fluorescence; percent of sucrose octasulfate shift, DMSO zero | activity (Tm shift, normalised), % at 9.99 µM;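 active means mean Tm shift, scaled 0 neutral to 100 positive control, at about 1.3% or above, every replicate too, limit read from the data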
SIRT5 block: inhibitors of human sirtuin-5 desuccinylase. inhibition, % at 15 µM. Q9NXA8. Purified SirT5, succinyl-peptide AMC, trypsin-coupled fluorescence. AID 652115. 330,000 tested, 1.1% active; in the data active means inhibition above about 15%
Target sequence (Q9NXA8 whole entry, looked up): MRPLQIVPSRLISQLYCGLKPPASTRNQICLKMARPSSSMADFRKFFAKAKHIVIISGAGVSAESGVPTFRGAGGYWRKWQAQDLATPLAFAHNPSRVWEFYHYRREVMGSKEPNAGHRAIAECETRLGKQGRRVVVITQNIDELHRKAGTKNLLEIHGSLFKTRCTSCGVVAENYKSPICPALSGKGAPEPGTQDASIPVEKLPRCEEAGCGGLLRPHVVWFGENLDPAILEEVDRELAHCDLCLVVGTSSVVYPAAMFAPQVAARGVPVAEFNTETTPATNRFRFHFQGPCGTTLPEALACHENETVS
XiGFP reactiv: activators of X-chromosome reactivation in mouse fibroblasts | 360,000 tested, 0.055% active | XiGFP mouse fibroblasts, % GFP-positive cells imaging, 3 d; cells co-treated with 5-aza-dC sensitizer; scaled so ellipticine positive control = 100% | activation, % at 7.58 µM;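 active means mean normalized replicate activation at least 10% and every replicate at or above 10%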
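material = 68-5-11 XiGFP fibroblast line | medium = DMEM plus 5-aza-dC sensitizer | schedule = 3 days compound exposure | benchmarks = positive control ellipticine, 6 µM final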
ARNT TACC3 PPI: disruptors of human ARNT/TACC3 interaction; AID 623870; 390,000 tested, 0.66% active; Q9Y6A5; AlphaScreen His-ARNT PAS-B/GST-TACC3 binding, luminescence; TACC3 fragment carries E629A point mutation; inhibition, % at 9.99 µM;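 active means mean inhibition of replicates at least 50% and at least half of replicates each reaching 50%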
FN deposition inh: fibronectin deposition inhibition. 350,000 tested, 0.086% active. inhibition, % at 12.6 µM. AH1F fibroblasts, Alexa488-fibronectin deposition fluorescence, overnight. AID 743247;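 active means mean inhibition across replicates of 30% or more, regardless of how many single replicates reach that level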
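Material: AH1F fibroblast monolayer depositing Alexa488-labelled fibronectin into matrix / Amount: 10000 AH1F cells per well / Signal: fluorescence 485/525 nm / Medium: DMEM, 2% serum / Compound: single dose, pinned / Incubation: 1 h cell adhesion before compound, then overnight fibronectin incubation / Reagent: Alexa488-FN, 24 nM final / Read-out: inhibition of fibronectin deposition signal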
DENV2 CPE: inhibitors of DENV2 cytopathic effect; 350,000 tested, 1.7% active; CPE inhibition, % at 9.99 µM; DENV2-infected cells, cytopathic effect rescue, plate reader; in the data active means CPE inhibition above about 20%, passing the limit was not always enough; tested in BHK-21 cells
Numbers stand for hits; . = inactive; ? = inconclusive; / = no result shown; ! = not confirmed by another sample. In the library only some 3.8% were active in any assay of this set; here they are far more common.

SMILES	FGF22 binding	SIRT5 block	XiGFP reactiv	ARNT TACC3 PPI	FN deposition inh	DENV2 CPE
COc1ccccc1CNC(=O)C[C@@H]1C=C[C@@H](NC(=O)CC2CC2)[C@H](CO)O1	.	.	.	.	/	.
Cc1c(NS(=O)(=O)c2cccs2)cccc1-c1nc2cccnc2s1	.	.	.	.	.	.
COc1ccc2c3c(n(C)c2c1)[C@H](CO)N(C(=O)C1CCCCC1)CC31CCN(C(=O)c2ccncc2)CC1	.	/	.	/	/	.
COCCNC(=S)N1CCN(S(=O)(=O)c2ccc(Cl)s2)CC1	.	.	.	.	.	45
Cc1ccnc(NC(=O)C(Cc2ccccc2)NC(=O)c2ccccc2)c1 (configuration not stated)	.	.	.	.	.	38
NC(=O)c1cc(C(=O)c2ccc(Cl)cc2Cl)c[nH]1	43.9	.	.	.	.	32.8
C[C@@H]1CCCCO[C@H](CN(C)C(=O)Nc2ccc(C(F)(F)F)cc2)[C@@H](C)CN([C@H](C)CO)C(=O)c2cc(NC(=O)Nc3ccc(C(F)(F)F)cc3)ccc2O1	1.4	.	.	.	.	.
O=c1nccc(N/N=C/c2ccccc2)[nH]1	.	24	.	.	.	.
CC(C)NC(=O)Nc1ccc2c(c1)C(=O)N([C@@H](C)CO)C[C@@H](C)[C@H](CN(C)Cc1ccc(C(F)(F)F)cc1)OCCCC[C@@H](C)O2	.	17	.	.	.	.
COc1ccc(CCNC(=O)c2ccc([N+](=O)[O-])cc2)cc1	.	.	?	.	.	.
COc1ccc2c3c(n(C)c2c1)[C@@H](CO)N(Cc1cc(F)ccc1F)CC31CN(C(=O)C2CC2)C1	.	.	.	/	.	38
C[C@H]1CN([C@@H](C)CO)C(=O)c2cccc(NC(=O)NC3CCCCC3)c2O[C@@H]1CN(C)S(=O)(=O)c1ccc(Cl)cc1	.	.	.	.	.	27
COc1ccc(NC(=O)c2ccccn2)cc1OC	/	/	.	/	.	/
COc1cccc(-c2ccc3n(c2=O)C[C@H]2[C@H](CO)[C@@H](C(=O)NCC4CC4)N(C(C)=O)[C@@H]32)c1	.	.	.	.	/	.
C[C@H]1CN([C@@H](C)CO)C(=O)c2cccc(NS(=O)(=O)c3ccc(F)cc3)c2O[C@@H]1CN(C)Cc1ccc(Cl)c(Cl)c1	.	.	.	.	.	23.0
COC(=O)c1ccc(C)c(NC(=O)CSc2sc3c(O)cc(=O)[nH]c3c2C#N)c1	/	19.3	.	.	.	.
Cc1noc(C)c1S(=O)(=O)Nc1ccc2c(c1)C(=O)N([C@H](C)CO)C[C@@H](C)[C@@H](CN(C)C(=O)Nc1ccc(F)cc1)O2	/	/	.	/	.	/
Cc1ccc2nc(/C(C#N)=C/c3ccc(O)c(O)c3)[nH]c2c1	.	20	.	.	.	.
COc1ccc(S(=O)(=O)N(C)C[C@H]2Oc3c(NC(=O)c4ccncc4)cccc3C(=O)N([C@@H](C)CO)C[C@@H]2C)cc1	.	.	.	.	/	.
COc1ccc(Cc2nnc(N/N=C/c3ccc(Br)cc3)[nH]c2=O)cc1OC	.	.	.	.	.	.
Cc1ccc(CN2CCN(Cc3ccc(OC(C)C)cc3)CC2CCO)o1 (configuration not stated)	.	.	.	.	.	.
COC(=O)C1CC(O)CN1C(=O)Nc1cccc(C(F)(F)F)c1 (configuration not stated)	43.3	.	.	.	.	.
O=C(Cn1cnc([N+](=O)[O-])n1)N/N=C/c1ccc2ccccc2c1	43.7	.	.	/	.	.
O=C(NC(Cc1ccccc1)C(=O)N1CCCCCC1)c1ccccc1 (configuration not stated)	.	.	.	.	.	.
C[C@@H]1CCCCO[C@H](CN(C)Cc2ccc(C(=O)O)cc2)[C@H](C)CN([C@@H](C)CO)C(=O)c2cc(NC(=O)Nc3ccc(C(F)(F)F)cc3)ccc2O1	.	.	.	.	.	41!
O=C(NCC[C@@H]1CC[C@H](NS(=O)(=O)c2cccc(F)c2)[C@@H](CO)O1)C1CCCCC1	.	.	.	.	.	.
O=C(NC(Cc1ccccc1)C(=O)NC(Cc1ccccc1)C(=O)O)c1ccccc1 (configuration not stated)	.	.	.	.	.	?
